This is a sample that favours compounds with a hit; in the whole collection about 1.3% have one here.
RAD54 branch = RAD54 (human) branch migration inhibition; Q92698; RAD54 Holliday junction branch migration, FAM/BHQ fluorescence; inhibition, % at 10.4 µM; actives 0.14% (n = 360,000); AID 602329;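 active = mean normalized replicate activity at least 40 and at least half of replicates scoring 40 or more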;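 also: 0% = median of neutral control wells and 100% = median of positive control wells; inhibitors cause a drop in the FAM fluorescence signal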
PAX8 inh HTS = lowers PAX8-driven luciferase in RMG-I cells; actives 1.2% (n = 360,000); inhibition, % at 12.6 µM; RMG-I TPO-luciferase reporter, SteadyGlo, 24 h;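 active = mean replicate inhibition at least 60% with every replicate also reaching 60%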;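 also: luciferase light reporting Pax8 driven TPO promoter activity; plate controls were median of neutral control wells for no effect and mitoxantrone controls for full effect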
RAD52 anneal inh = inhibitors of human RAD52 DNA annealing | inhibition, % at 18.7 µM | recombinant RAD52 DNA annealing, FRET fluorescence | actives 0.46% (n = 360,000) | AID 651710 | P43351;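 active = every replicate showing at least 50% inhibition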
Target sequence (P43351 whole entry, looked up): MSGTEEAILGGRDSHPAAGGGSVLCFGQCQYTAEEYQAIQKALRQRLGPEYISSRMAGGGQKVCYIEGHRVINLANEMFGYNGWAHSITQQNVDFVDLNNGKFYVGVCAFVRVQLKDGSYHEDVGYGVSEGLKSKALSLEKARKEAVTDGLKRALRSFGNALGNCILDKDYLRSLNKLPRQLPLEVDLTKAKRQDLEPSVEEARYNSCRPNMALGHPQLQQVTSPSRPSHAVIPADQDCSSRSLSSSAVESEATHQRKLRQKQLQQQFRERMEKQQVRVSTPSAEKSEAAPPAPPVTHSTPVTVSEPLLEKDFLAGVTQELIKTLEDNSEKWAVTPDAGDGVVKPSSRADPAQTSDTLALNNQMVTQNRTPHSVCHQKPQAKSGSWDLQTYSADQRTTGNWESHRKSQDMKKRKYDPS
FN deposition inh = fibronectin deposition inhibition; inhibition, % at 12.6 µM; AH1F fibroblasts, Alexa488-fibronectin deposition fluorescence, overnight; actives 0.086% (n = 350,000);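 active = mean inhibition across replicates of 30% or more, regardless of how many single replicates reach that level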;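 also: positive control wells lacked labelled fibronectin entirely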
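Assay system: AH1F fibroblast monolayer, labelled fibronectin deposition. Amount: 10000 cells per well. Also added: labelled fibronectin 24 nM. Compound: single-point pinned compound. Incubation: cell attachment 1 h, compound and FN exposure overnight. Detection: fluorescence after three HBSS washes, excitation 485 nm, emission 525 nm. Read-out: inhibition of fibronectin deposition signal.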
* marks the source's active call; other numbers are inactive results; ! = not active in a repeat.

Cc1ccc(C2=NN=C(NC(=O)CSc3nc(C)cc(C)n3)SC2)cc1 was read as PAX8 inh HTS 76*, RAD52 anneal inh -15 and FN deposition inh -16.
C[C@@H]1CCCCO[C@H](CN(C)S(=O)(=O)c2cccs2)[C@@H](C)CN([C@@H](C)CO)C(=O)c2cc(NC(=O)Nc3ccc(C(F)(F)F)cc3)ccc2O1 was read as RAD54 branch 4, PAX8 inh HTS 75* and RAD52 anneal inh -9.
OC[C@H]1O[C@@H](n2cnc3c(NCc4ccco4)ncnc32)[C@H](O)[C@@H]1O was read as RAD54 branch 6, PAX8 inh HTS 100*, RAD52 anneal inh -9 and FN deposition inh 2.
`O=C(NCc1ccccc1Cl)C1CCN(S(=O)(=O)c2ccc(-n3cnnn3)cc2)CC1` gave RAD54 branch 10, PAX8 inh HTS -12, RAD52 anneal inh 11 and FN deposition inh 15.
`COc1cccc(-c2ccc(C3[C@@H]4CN(C(=O)C5CC5)C[C@H]3N4)cc2)c1` (some centres undefined) gave PAX8 inh HTS 80*!, RAD52 anneal inh 44 and FN deposition inh 6.
Cc1ccc(S(=O)(=O)N(C)C[C@@H]2Oc3ccc(NC(=O)Nc4c(C)noc4C)cc3CC(=O)N([C@@H](C)CO)C[C@@H]2C)cc1 was read as RAD54 branch 55*, PAX8 inh HTS 7 and RAD52 anneal inh 5.
For CCC(COC(=O)c1ccccc1)Oc1cc(NCc2ccccc2)c2ncn(C(C)C)c2c1 (centres undefined) the results were RAD54 branch -10, PAX8 inh HTS 64* and FN deposition inh -6.
C[C@@H]1CN([C@H](C)CO)C(=O)c2c(c3ccccc3n2C)-c2ccccc2CO[C@@H]1CN(C)S(=O)(=O)c1ccsc1 was read as RAD54 branch -7, PAX8 inh HTS 7, RAD52 anneal inh 21 and FN deposition inh 0.
CCN1CCN(c2cc(C)c3cc(NC(=O)c4ccncc4)ccc3n2)CC1 was read as RAD54 branch 0, PAX8 inh HTS 12, RAD52 anneal inh -35 and FN deposition inh 3.
Screening COc1ccccc1C#Cc1ccc([C@H]2[C@H](CO)N3CCCCN(C(=O)C4CCCC4)C[C@@H]23)cc1 returned RAD54 branch -1, PAX8 inh HTS -15 and RAD52 anneal inh 56*.
N#Cc1cccc2c1-c1ccccc1/C2=N/NC(N)=O was read as RAD54 branch 85*.
Screening CS(=O)(=O)c1ccc(C(=O)OCC(=O)N2CCN(CCC3CCCCC3)CC2)cc1[N+](=O)[O-] returned RAD54 branch -4, PAX8 inh HTS 105*, RAD52 anneal inh -8 and FN deposition inh 19.
Screening CCCCCCCCNC(=O)c1cnccn1 returned RAD54 branch -2, PAX8 inh HTS 98*, RAD52 anneal inh -13 and FN deposition inh 3.
Screening O=C(Nc1cccc(C(F)(F)F)c1)c1csc([C@@H]2C[C@H](O)[C@@H](CO)O2)n1 returned RAD54 branch 1, PAX8 inh HTS -7 and RAD52 anneal inh 10.
Screening Cc1cnc(C(=O)OCC(=O)Nc2ccc(C)c(S(=O)(=O)N3CCCCC3)c2)cn1 returned PAX8 inh HTS 12, RAD52 anneal inh -19 and FN deposition inh 4.
`CS(=O)(=O)c1ncc(Cl)c(C(=O)Nc2ccc3ccccc3c2)n1` gave PAX8 inh HTS 89*, RAD52 anneal inh -15 and FN deposition inh -13.
CCCCN(CCCNC(=O)c1ccc(CS(=O)(=O)c2c(Cl)cccc2Cl)o1)Cc1ccccc1 was read as RAD54 branch 1, PAX8 inh HTS 12, RAD52 anneal inh -2 and FN deposition inh -13.
C[C@@H]1CN([C@@H](C)CO)C(=O)c2cc(NS(=O)(=O)c3ccc(Cl)cc3)ccc2O[C@@H]1CN(C)Cc1ccc(Cl)c(Cl)c1 was read as RAD54 branch -5, PAX8 inh HTS 5 and RAD52 anneal inh 10.
Cc1ccc(S(=O)(=O)N(C)C[C@@H]2OCCCC[C@H](C)Oc3ccc(NS(=O)(=O)c4ccc(Cl)cc4)cc3C(=O)N([C@@H](C)CO)C[C@@H]2C)cc1 was read as RAD54 branch -10, PAX8 inh HTS 68*, RAD52 anneal inh 16 and FN deposition inh -3.
`COc1ccc(CNc2nc3ccccc3n2CCN2CCCCC2)cc1` gave RAD54 branch 13, PAX8 inh HTS -15, RAD52 anneal inh -20 and FN deposition inh -1.
For Cc1ccc(S(=O)(=O)N(C)C[C@H]2OCCCC[C@@H](C)Oc3ccc(NC(=O)Nc4ccc(C(F)(F)F)cc4)cc3C(=O)N([C@H](C)CO)C[C@@H]2C)cc1 the results were RAD54 branch 4, PAX8 inh HTS 53, RAD52 anneal inh 1 and FN deposition inh -16.
`O=S(=O)(NCC1CCCO1)c1cc(Cl)ccc1Br` (centres undefined) gave RAD54 branch -5.
Cn1cnc([N+](=O)[O-])c1S(=O)(=O)Oc1ccc(Cl)cc1 was read as RAD54 branch 3, PAX8 inh HTS 110*, RAD52 anneal inh 3 and FN deposition inh 0.
Screening COc1ccc(N(Cc2cc3cc(OC)ccc3[nH]c2=O)S(=O)(=O)c2ccc(NC(C)=O)cc2)cc1 returned RAD54 branch -9, PAX8 inh HTS 91*, RAD52 anneal inh -21 and FN deposition inh -3.
O=C(N/N=C/c1ccccn1)c1cc(-c2ccc(Cl)cc2)nc2ccccc12 was read as RAD54 branch -5, PAX8 inh HTS 11, RAD52 anneal inh -23 and FN deposition inh -4.
For c1ccc(/N=C2\N=C(Nc3ccccn3)c3ccccc32)nc1 the results were RAD54 branch -15, PAX8 inh HTS 79*, RAD52 anneal inh -2 and FN deposition inh 6.
`O=C1N(c2ccccc2)C[C@@H]2C[C@@H](c3cccs3)N3CCC[C@@]123` gave PAX8 inh HTS 75*, RAD52 anneal inh -15 and FN deposition inh -7.
Screening COc1cc(NC(=O)NCc2ccco2)ccc1-c1ccc(NC(=O)NCc2ccco2)cc1OC returned RAD54 branch -9, PAX8 inh HTS 67*, RAD52 anneal inh -32 and FN deposition inh 0.
O=S(=O)(Nc1cccc(S(=O)(=O)N2CCCCC2)c1)c1ccccc1F was read as RAD54 branch 1, PAX8 inh HTS -13, RAD52 anneal inh -6 and FN deposition inh -3.
`C[C@H]1CCCCO[C@@H](CN(C)S(=O)(=O)c2ccccc2)[C@@H](C)CN([C@@H](C)CO)C(=O)c2cc(NC(=O)Nc3ccc(C(F)(F)F)cc3)ccc2O1` gave RAD54 branch 3, PAX8 inh HTS 76*, RAD52 anneal inh -39 and FN deposition inh 4.
`Cc1noc(/C=C/c2ccco2)c1S(=O)(=O)N1CCC(C(=O)NC(C)c2ccccc2)CC1` (centres undefined) gave RAD54 branch -4, PAX8 inh HTS 94*, RAD52 anneal inh -18 and FN deposition inh -2.
`C[C@H](O)[C@@H]1CN2CCc3ccc(-c4ccc5c(c4)OCO5)cc3[C@@H]2C[C@@H]1N(C)C(=O)NC1CCCCC1` gave PAX8 inh HTS 3, RAD52 anneal inh -79 and FN deposition inh 12.
Screening Cc1ccc(NC(=O)COC(=O)c2cc(Cl)ccc2[N+](=O)[O-])c(C)c1 returned PAX8 inh HTS -3, RAD52 anneal inh 7 and FN deposition inh 30*.
For Cc1nn(C)c(C)c1S(=O)(=O)N(CC(=O)NCCCN1CC(C)CC(C)C1)c1ccc(C(C)C)cc1 (centres undefined) the results were RAD54 branch 1, PAX8 inh HTS 4, RAD52 anneal inh -1 and FN deposition inh 3.

Bioassay records deposited in PubChem by Broad Institute.
